Key:
PBMC [1] = experiment: Cellular uptake in PHA/IL-2-stimulated human PBMC at 10 uM after 24 hrs by MS/MS analysis; type: ADME, cell-based
How it was run: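 PHA-stimulated (4 μg/ml PHA, 48 to 72 h; 20 U/ml rhIL-2) human PBMCs at 2 × 10^6 cells/ml in RPMI 1640 with 15% FBS, given tenofovir or prodrug (final 0.01 to 10 μM) for 24 h at 37°C. Cells washed three times in cold 0.9% NaCl, counted, and 1 × 10^7 cell aliquots pelleted. TFV, TFV-MP and TFV-PP were separated by ion-pairing reverse-phase LC and detected by positive-ion electrospray MS. Output is pmol per 10^6 cells.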

[2] = Cytotoxicity against human dendritic cells after 24 hrs by XTT assay; type: cell-based
How it was run: (§1)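 Six-concentration growth-inhibition test: 10 to 0.032 μM for the prodrug and TDF, up to 100 μM for TFV, with Triton X-100 run in parallel. Cell lines were split 1:2 the day before and seeded at 5 × 10^3 to 2 × 10^4 cells/well, with adherent lines left overnight. Dendritic cells were derived with GM-CSF/IL-4 for 7 days, then LPS 10 ng/ml for 2 days. Viability was read by XTT.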

PBMC [3] = experiment: Cytotoxicity against PHA/IL-2-stimulated human PBMC after 24 hrs by XTT assay; type: cell-based; how it was run: as §1
HeLa = experiment: Cytotoxicity against human HeLa cells after 24 hrs by XTT assay; type: cell-based; how it was run: as §1
[4] = Cytotoxicity against human ME180 cells after 24 hrs by XTT assay; type: cell-based; conditions: me-180, 24 h; how it was run: as §1
PBMC [5] = experiment: Cellular uptake in human PBMC at 1 uM assessed as TFV-monophosphate level after 24 hrs by MS/MS analysis; type: ADME, cell-based
How it was run: (§2)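 Human PBMCs, unstimulated or PHA/IL-2-stimulated, at 2 × 10^6 cells/ml in RPMI 1640 with 15% FBS, exposed 24 h at 37°C to final 0.01, 0.1, 1.0 or 10 μM of the prodrug, or 1.0 or 10 μM tenofovir. After cold saline washes the cells were counted and 1 × 10^7-cell pellets made. TFV, TFV-MP and TFV-PP were measured by ion-pairing LC with positive-ion electrospray MS as pmol/10^6 cells.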

PBMC [6] = experiment: Cellular uptake in human PBMC at 10 uM after 24 hrs by MS/MS analysis; type: ADME, cell-based; how it was run: as §2
PBMC [7] = experiment: Cellular uptake in human PBMC at 10 uM assessed as TFV-monophosphate after 24 hrs by MS/MS analysis; type: ADME, cell-based; how it was run: as §2
PBMC [8] = experiment: Cellular uptake in human PBMC at 10 uM assessed as TFV-diphosphate after 24 hrs by MS/MS analysis; type: ADME, cell-based; how it was run: as §2
[9] = system: Human immunodeficiency virus 1; experiment: Antiviral activity against HIV1 subtype A isolate 92RW009 infected in human PBMC after 48 to 72 hrs by MTS assay; type: functional, organism-based; conditions: Human immunodeficiency virus 1, isolate 92RW009
How it was run: (§3)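 Fresh donor PBMCs, HIV- and HBV-seronegative, were stimulated with 4 μg/ml PHA for 48 to 72 h and kept on 20 U/ml rhIL-2. Cells pooled from at least two donors were seeded at 5 × 10^4 per well and infected at MOI ~0.1. Nine compound concentrations were run in triplicate wells for 7 days.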

[10] = system: Human immunodeficiency virus 1; experiment: Antiviral activity against HIV1 subtype A isolate 92UG029 infected in human PBMC after 48 to 72 hrs by MTS assay; type: functional, organism-based; conditions: Human immunodeficiency virus 1, isolate 92UG029; how it was run: as §3
[11] = system: Human immunodeficiency virus 1; experiment: Antiviral activity against HIV1 subtype A isolate 92UG037 infected in human PBMC after 48 to 72 hrs by MTS assay; type: functional, organism-based; conditions: Human immunodeficiency virus 1, isolate 92UG037; how it was run: as §3
[12] = system: Human immunodeficiency virus 1; experiment: Antiviral activity against HIV1 subtype B isolate Ba-L infected in human PBMC after 48 to 72 hrs by MTS assay; type: functional, organism-based; conditions: Human immunodeficiency virus 1, isolate Ba-L; how it was run: as §3
[13] = system: Human immunodeficiency virus 1; experiment: Antiviral activity against HIV1 subtype B isolate 96USHIPS7 infected in human PBMC after 48 to 72 hrs by MTS assay; type: functional, organism-based; conditions: Human immunodeficiency virus 1, isolate 96USHIPS7; how it was run: as §3
[14] = system: Human immunodeficiency virus 1; experiment: Antiviral activity against HIV1 subtype D isolate 92UG001 infected in human PBMC after 48 to 72 hrs by MTS assay; type: functional, organism-based; conditions: Human immunodeficiency virus 1, isolate 92UG001; how it was run: as §3
[15] = system: Human immunodeficiency virus 1; experiment: Antiviral activity against HIV1 subtype E isolate CMU08 infected in human PBMC after 48 to 72 hrs by MTS assay; type: functional, organism-based; conditions: Human immunodeficiency virus 1, isolate CMU08; how it was run: as §3
[16] = system: Human immunodeficiency virus 1; experiment: Antiviral activity against HIV1 subtype F isolate 93BR019 infected in human PBMC after 48 to 72 hrs by MTS assay; type: functional, organism-based; conditions: Human immunodeficiency virus 1, isolate 93BR019; how it was run: as §3
[17] = system: Human immunodeficiency virus 1; experiment: Antiviral activity against HIV1 subtype F isolate 93BR020 infected in human PBMC after 48 to 72 hrs by MTS assay; type: functional, organism-based; conditions: Human immunodeficiency virus 1, isolate 93BR020; how it was run: as §3
PBMC [18] = experiment: Cellular uptake in PHA/IL-2-stimulated human PBMC at 0.01 uM assessed as TFV-monophosphate after 24 hrs by MS/MS analysis; type: ADME, cell-based; conditions: BLD = below limit of detection
How it was run: (§4)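 PHA/IL-2-stimulated PBMCs at 2 × 10^6 cells/ml (5 × 10^7 per flask) were exposed for 24 h at 37°C. Cells were washed three times in cold 0.9% NaCl and counted by trypan blue. Aliquots of 1 × 10^7 cells were pelleted. TFV, TFV-MP and TFV-PP were separated by ion-pairing reverse-phase gradient LC and detected by positive electrospray. Results are given as pmol/10^6 cells.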

PBMC [19] = experiment: Cellular uptake in PHA/IL-2-stimulated human PBMC at 0.01 uM assessed as TFV-diphosphate after 24 hrs by MS/MS analysis; type: ADME, cell-based; how it was run: as §4
PBMC [20] = experiment: Cellular uptake in PHA/IL-2-stimulated human PBMC at 0.1 uM assessed as TFV-monophosphate after 24 hrs by MS/MS analysis; type: ADME, cell-based; conditions: BLD = below limit of detection; how it was run: as §4
[21] = system: Human immunodeficiency virus 1; experiment: Antiviral activity against HIV1 group O isolate BCF01 infected in human PBMC after 48 to 72 hrs by MTS assay; type: functional, organism-based; conditions: Human immunodeficiency virus 1, isolate BCF01; how it was run: as §3
[22] = system: Human immunodeficiency virus 2; experiment: Antiviral activity against HIV2 isolate CDC310319 infected in human PBMC after 48 to 72 hrs by MTS assay; type: functional, organism-based; conditions: Human immunodeficiency virus 2, isolate CDC310319; how it was run: as §3
[23] = system: Human immunodeficiency virus 2; experiment: Antiviral activity against HIV2 isolate CBL-20 infected in human PBMC after 48 to 72 hrs by MTS assay; type: functional, organism-based; conditions: Human immunodeficiency virus 2, isolate CBL-20; how it was run: as §3
[24] = system: Human immunodeficiency virus 1; experiment: Antiviral activity against HIV1 isolate JR-CSF infected in human MDM […] by MTS assay; type: functional; conditions: Human immunodeficiency virus 1, JRCSF ISOLATE
PBMC [25] = experiment: Cellular uptake in human PBMC at 0.01 uM assessed as TFV-diphosphate after 24 hrs by MS/MS analysis; type: ADME, cell-based; how it was run: as §2
PBMC [26] = experiment: Cellular uptake in human PBMC at 0.1 uM assessed as TFV-monophosphate after 24 hrs by MS/MS analysis; type: ADME, cell-based; conditions: BLD = below limit of detection; how it was run: as §2
PBMC [27] = experiment: Cellular uptake in human PBMC at 0.1 uM assessed as TFV-diphosphate after 24 hrs by MS/MS analysis; type: ADME, cell-based; how it was run: as §2
[28] = system: Human immunodeficiency virus 1; experiment: Antiviral activity against HIV1 subtype G isolate JV1083 infected in human PBMC after 48 to 72 hrs by MTS assay; conditions: Human immunodeficiency virus 1, isolate JV1083

Compound | Activity [2] | Activity (PBMC [3]) | Activity (HeLa) | Activity [4] | Drug uptake (PBMC [7]) [pmol/10^6 cells] | Drug uptake (PBMC [8]) [pmol/10^6 cells] | EC50 [9] [nM] | EC50 [10] [nM] | EC50 [11] [nM] | EC50 [14] [nM] | EC50 [15] [nM] | EC50 [16] [nM] | EC50 [17] [nM] | EC50 [22] [nM] | EC50 [23] [nM] | EC50 [28] [nM] | further results
C[C@H](Cn1cnc2c(N)ncnc21)OCP(=O)(O)O [TENOFOVIR ANHYDROUS] | Non-toxic | Non-toxic | Non-toxic | Non-toxic | 0.05 | 0.15 |  |  |  |  |  |  |  |  |  |  | Drug uptake (PBMC [1]): 0.09 pmol/10^6 cells; Drug uptake (PBMC [5]; BLD = below limit of detection): BLD; Drug uptake (PBMC [6]): 0.11 pmol/10^6 cells
CCCCCCCCCCCCCCCCOCCCOP(=O)(O)CO[C@H](C)Cn1cnc2c(N)ncnc21 [TENOFOVIR EXALIDEX] | Non-toxic | Non-toxic | Non-toxic | Non-toxic | 0.12 | 1.1 | 3.3 | 3.3 | 3.3 | 2.1 | 2.3 | 2.7 | 2.7 | 3.5 | 3.5 | 2.2 | EC50 [12]: 1.5 nM; EC50 [13]: 1.5 nM; Drug uptake (PBMC [18]): BLD; Drug uptake (PBMC [19]): 0.07 pmol/10^6 cells; Drug uptake (PBMC [20]): BLD; EC50 [21]: 5 nM; EC50 [24]: 3.1 nM; Drug uptake (PBMC [5]): 0.05 pmol/10^6 cells; Drug uptake (PBMC [25]): 0.07 pmol/10^6 cells; Drug uptake (PBMC [26]): BLD; Drug uptake (PBMC [27]): 0.07 pmol/10^6 cells
Cc1cn([C@H]2C[C@H](N=[N+]=[N-])[C@@H](CO)O2)c(=O)[nH]c1=O [ZIDOVUDINE] |  |  |  |  |  |  | 14 | 14 | 14 | 6.3 | 5.5 | 9.6 | 9.6 | 9.3 | 9.3 | 4.7 | 
